ChEMBL document CHEMBL2434871, “Discovery of a potent dual EGFR/HER-2 inhibitor L-2 (selatinib) for the treatment of cancer” (Eur J Med Chem, 2013)

Assays:
[1] = biological target: Receptor tyrosine-protein kinase erbB-2 (Homo sapiens, UniProt P04626); assay: Inhibition of HER-2 (unknown origin) using poly-(Glu4-Tyr) as substrate after 1 hr by ELISA-based spectrophotometry
Outline: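 ELISA on plates pre-coated with poly(Glu,Tyr 4:1) substrate. Serially diluted compounds plus ATP were added in 50 mM HEPES pH 7.4 containing 20 mM MgCl₂, 0.2 mM MnCl₂, 0.1 mM Na₃VO₄ and 1 mM DTT. Phosphotyrosine was detected with anti-phosphotyrosine antibody PY99 (1:500), then HRP anti-mouse IgG, then o-phenylenediamine/H₂O₂ at pH 5.5.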

[2] = biological target: Epidermal growth factor receptor (Homo sapiens, UniProt P00533); assay: Inhibition of EGFR (unknown origin) using poly-(Glu4-Tyr) as substrate after 1 hr by ELISA-based spectrophotometry
Chain of Epidermal growth factor receptor (P00533 whole entry): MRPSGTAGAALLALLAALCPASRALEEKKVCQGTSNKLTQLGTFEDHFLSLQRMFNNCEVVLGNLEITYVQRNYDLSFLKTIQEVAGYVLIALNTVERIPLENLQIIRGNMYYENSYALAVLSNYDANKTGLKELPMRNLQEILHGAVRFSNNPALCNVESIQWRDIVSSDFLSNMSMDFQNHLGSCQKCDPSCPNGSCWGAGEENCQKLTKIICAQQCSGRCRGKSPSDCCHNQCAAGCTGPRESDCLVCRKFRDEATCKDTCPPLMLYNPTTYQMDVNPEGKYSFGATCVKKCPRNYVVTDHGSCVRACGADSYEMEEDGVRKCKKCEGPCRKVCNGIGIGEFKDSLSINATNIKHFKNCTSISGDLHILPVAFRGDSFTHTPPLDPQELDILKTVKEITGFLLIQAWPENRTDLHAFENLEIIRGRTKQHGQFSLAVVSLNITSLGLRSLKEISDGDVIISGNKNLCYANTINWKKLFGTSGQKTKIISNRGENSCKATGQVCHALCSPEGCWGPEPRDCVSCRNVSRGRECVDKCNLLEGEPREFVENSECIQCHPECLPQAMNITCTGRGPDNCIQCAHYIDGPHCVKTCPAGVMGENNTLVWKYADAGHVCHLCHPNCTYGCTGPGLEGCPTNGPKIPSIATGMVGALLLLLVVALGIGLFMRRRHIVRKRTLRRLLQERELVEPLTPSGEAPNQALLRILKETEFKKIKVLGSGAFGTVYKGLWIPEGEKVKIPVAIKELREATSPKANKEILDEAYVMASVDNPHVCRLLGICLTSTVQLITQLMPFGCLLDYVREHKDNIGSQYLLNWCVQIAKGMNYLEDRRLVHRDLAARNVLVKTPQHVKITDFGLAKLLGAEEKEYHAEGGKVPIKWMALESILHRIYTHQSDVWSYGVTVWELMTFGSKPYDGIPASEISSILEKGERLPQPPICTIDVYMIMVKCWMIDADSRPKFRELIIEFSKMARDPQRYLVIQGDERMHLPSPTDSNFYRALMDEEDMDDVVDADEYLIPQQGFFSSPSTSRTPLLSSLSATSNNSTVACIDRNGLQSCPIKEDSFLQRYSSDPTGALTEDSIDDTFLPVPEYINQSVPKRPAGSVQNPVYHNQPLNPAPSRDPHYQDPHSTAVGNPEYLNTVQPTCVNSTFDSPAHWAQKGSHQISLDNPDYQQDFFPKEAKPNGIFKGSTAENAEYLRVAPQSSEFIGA

Mus musculus [3] = assay: Toxicity in BALB/c athymic mouse xenografted with human SKOV3 cells assessed as death at 200 mg/kg, po qd after 4 days; assay type: organism-based, SK-OV-3; set-up: dose 200 mg/kg, route oral; conditions: in vivo, 96 h
Outline: (§1)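 Female BALB/c athymic mice, 4-6 weeks old and pathogen-free, were housed under sterile conditions. NCI-N87 or SK-OV-3 cells (2 × 10⁶) were implanted s.c. in the right flank. At tumor volumes of 100-300 mm³, mice were randomized to vehicle control (n = 10) or treatment (n = 6). Treatment was the tosylate salt at 200 mg/kg by oral gavage once daily. Mice were monitored for clinical signs, body weight and death.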

Mus musculus [4] = assay: Toxicity in BALB/c athymic mouse xenografted with human NCI-N87 cells assessed as death at 200 mg/kg, po qd after 4 days; assay type: organism-based; set-up: dose 200 mg/kg, route oral; conditions: in vivo, 96 h; outline: as §1
Mus musculus [5] = assay: Toxicity in BALB/c athymic mouse xenografted with human SKOV3 cells assessed as hematuria at 200 mg/kg, po qd after 4 days; assay type: organism-based, SK-OV-3; set-up: dose 200 mg/kg, route oral; conditions: in vivo, 96 h
Mus musculus [6] = assay: Toxicity in BALB/c athymic mouse xenografted with human NCI-N87 cells assessed as hematuria at 200 mg/kg, po qd after 4 days; assay type: organism-based; set-up: dose 200 mg/kg, route oral; conditions: in vivo, 96 h
Mus musculus [7] = assay: Toxicity in BALB/c athymic mouse xenografted with human SKOV3 cells assessed as weight loss at 200 mg/kg, po qd after 4 days; assay type: organism-based, SK-OV-3; set-up: dose 200 mg/kg, route oral; conditions: in vivo, 96 h
Mus musculus [8] = assay: Toxicity in BALB/c athymic mouse xenografted with human NCI-N87 cells assessed as weight loss at 200 mg/kg, po qd after 4 days; assay type: organism-based; set-up: dose 200 mg/kg, route oral; conditions: in vivo, 96 h
Mus musculus [9] = assay: Toxicity in BALB/c athymic mouse xenografted with human SKOV3 cells assessed as scruffy skin at 200 mg/kg, po qd; assay type: organism-based, SK-OV-3; set-up: dose 200 mg/kg, route oral; conditions: in vivo
Mus musculus [10] = assay: Toxicity in BALB/c athymic mouse xenografted with human NCI-N87 cells assessed as scruffy skin at 200 mg/kg, po qd; assay type: organism-based; set-up: dose 200 mg/kg, route oral; conditions: in vivo
Mus musculus [11] = assay: Toxicity in BALB/c athymic mouse xenografted with human SKOV3 cells assessed as diarrhea at 200 mg/kg, po qd; assay type: organism-based, SK-OV-3; set-up: dose 200 mg/kg, route oral; conditions: in vivo
Mus musculus [12] = assay: Toxicity in BALB/c athymic mouse xenografted with human NCI-N87 cells assessed as diarrhea at 200 mg/kg, po qd; assay type: organism-based; set-up: dose 200 mg/kg, route oral; conditions: in vivo
Mus musculus [13] = assay: Toxicity in BALB/c athymic mouse xenografted with human SKOV3 cells assessed as lethargic condition at 200 mg/kg, po qd; assay type: organism-based, SK-OV-3; set-up: dose 200 mg/kg, route oral; conditions: in vivo
Mus musculus [14] = assay: Toxicity in BALB/c athymic mouse xenografted with human NCI-N87 cells assessed as lethargic condition at 200 mg/kg, po qd; assay type: organism-based; set-up: dose 200 mg/kg, route oral; conditions: in vivo
BT-474 = assay: Cytotoxicity against human BT474 cells after 72 hrs by SRB assay; assay type: functional, cell-based; conditions: BT-474, 72 h
NCI-N87 [15] = assay: Cytotoxicity against human NCI-N87 cells after 72 hrs by SRB assay; assay type: functional, cell-based; conditions: NCI-N87, 72 h
[16] = Elimination half life in Wistar rat at 100 mg/kg, po; assay type: ADME, organism-based; set-up: dose 100 mg/kg, route oral; conditions: in vivo, read-out: beta t1/2 (converted)
Outline: (§2)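 Male Wistar rats (220 ± 10 g), n = 4 per group, given the tosylate salt orally by gavage at 100 mg/kg, suspended in 0.5% sodium carboxymethylcellulose. Blood was sampled at 0.25 to 24 h. Parent compound and the lapatinib metabolite were extracted by C18 solid-phase extraction and analysed by LC/MSn.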

[17] = Mean residence time in Wistar rat at 100 mg/kg, po; assay type: ADME, organism-based; set-up: dose 100 mg/kg, route oral; conditions: in vivo; outline: as §2
[18] = AUC (0 to infinity) in Wistar rat at 100 mg/kg, po; assay type: ADME, organism-based; set-up: time infinity, dose 100 mg/kg, route oral; conditions: plasma; outline: as §2
[19] = AUC (0 to t) in Wistar rat at 100 mg/kg, po; assay type: ADME, organism-based; set-up: dose 100 mg/kg, route oral; conditions: plasma; outline: as §2
[20] = Cmax in Wistar rat at 100 mg/kg, po; assay type: ADME, organism-based; set-up: dose 100 mg/kg, route oral; conditions: in vivo; outline: as §2
[21] = Tmax in Wistar rat at 100 mg/kg, po; assay type: ADME, organism-based; set-up: dose 100 mg/kg, route oral; conditions: in vivo; outline: as §2
NCI-N87 [22] = assay: Antitumor activity against human NCI-N87 cells xenografted in BALB/c athymic mouse assessed as tumor regression at 200 mg/kg, po qd after 28 days relative to vehicle-treated control; assay type: functional; conditions: NCI-N87, 672 h, read-out: TGI
Outline: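 Female BALB/c athymic mice, 4–6 weeks old, received 2 × 10⁶ NCI-N87 or SK-OV-3 cells s.c. in the right flank. At a tumor volume of 100–300 mm³ they were randomized (control n = 10, treated n = 6). Tosylate salt was given at 200 mg/kg qd by oral gavage, and controls received vehicle. Tumor volume was taken as length × width²/2 by caliper. Inhibition = (1 − T/C) × 100% on mean relative tumor volume (RTV). Two-tailed t test.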

[23] = Aqueous solubility of the compound at 25 degC by shake-flask method; assay type: physicochemical; conditions: unbuffered water
SK-OV-3 = assay: Antitumor activity against human SKOV3 cells xenografted in BALB/c athymic mouse assessed as tumor regression at 200 mg/kg, po qd after 21 days relative to vehicle-treated control; conditions: SK-OV-3, po, 504 h, read-out: TGI

Chain of Receptor tyrosine-protein kinase erbB-2 (P04626 whole entry): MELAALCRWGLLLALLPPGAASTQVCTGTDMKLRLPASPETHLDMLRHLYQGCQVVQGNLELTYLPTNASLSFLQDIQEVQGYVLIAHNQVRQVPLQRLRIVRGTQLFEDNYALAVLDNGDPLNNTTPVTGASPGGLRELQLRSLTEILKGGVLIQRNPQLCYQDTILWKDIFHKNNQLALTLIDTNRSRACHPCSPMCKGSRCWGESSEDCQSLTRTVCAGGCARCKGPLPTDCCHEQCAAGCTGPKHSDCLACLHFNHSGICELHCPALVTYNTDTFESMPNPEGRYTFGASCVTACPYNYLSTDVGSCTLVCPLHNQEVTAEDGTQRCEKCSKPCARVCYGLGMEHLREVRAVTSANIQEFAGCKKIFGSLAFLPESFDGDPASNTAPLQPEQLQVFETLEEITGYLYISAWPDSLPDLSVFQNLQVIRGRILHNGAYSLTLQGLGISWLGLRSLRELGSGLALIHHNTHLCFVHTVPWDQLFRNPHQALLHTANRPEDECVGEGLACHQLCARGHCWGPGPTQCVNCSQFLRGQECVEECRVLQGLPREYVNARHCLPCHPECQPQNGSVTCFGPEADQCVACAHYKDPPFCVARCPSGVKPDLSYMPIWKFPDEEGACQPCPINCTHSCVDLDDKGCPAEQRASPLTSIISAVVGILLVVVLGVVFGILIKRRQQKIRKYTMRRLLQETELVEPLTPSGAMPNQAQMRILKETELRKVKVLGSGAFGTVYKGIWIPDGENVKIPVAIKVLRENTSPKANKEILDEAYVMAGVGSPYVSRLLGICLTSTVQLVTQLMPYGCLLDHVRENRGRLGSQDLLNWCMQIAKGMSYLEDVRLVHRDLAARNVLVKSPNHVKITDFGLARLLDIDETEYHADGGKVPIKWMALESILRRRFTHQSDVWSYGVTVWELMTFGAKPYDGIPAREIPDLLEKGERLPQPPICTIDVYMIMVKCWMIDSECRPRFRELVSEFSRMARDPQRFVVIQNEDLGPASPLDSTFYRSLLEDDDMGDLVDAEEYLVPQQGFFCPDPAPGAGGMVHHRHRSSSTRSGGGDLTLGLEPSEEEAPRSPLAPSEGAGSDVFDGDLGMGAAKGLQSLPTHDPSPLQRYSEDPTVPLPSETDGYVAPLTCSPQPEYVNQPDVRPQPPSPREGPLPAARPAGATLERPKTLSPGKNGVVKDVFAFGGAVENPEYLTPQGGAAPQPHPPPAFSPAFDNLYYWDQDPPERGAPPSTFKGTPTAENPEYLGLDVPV

CN1CCN(Cc2ccc(-c3ccc4ncnc(Nc5ccc(OCc6cccc(F)c6)c(Cl)c5)c4c3)o2)CC1
IC50 [1]: 23.7 nM
IC50 [2]: 12.5 nM

Cc1ccc(S(=O)(=O)O)cc1.Fc1cccc(COc2ccc(Nc3ncnc4ccc(-c5ccc(CN6CCNCC6)o5)cc34)cc2Cl)c1
Activity (Mus musculus [3]): Toxic
Activity (Mus musculus [4]): Toxic
Activity (Mus musculus [5]): Toxic
Activity (Mus musculus [6]): Toxic
Activity (Mus musculus [7]): Toxic
Activity (Mus musculus [8]): Toxic
Activity (Mus musculus [9]): Toxic
Activity (Mus musculus [10]): Toxic
Activity (Mus musculus [11]): Toxic
Activity (Mus musculus [12]): Toxic
Activity (Mus musculus [13]): Toxic
Activity (Mus musculus [14]): Toxic
IC50 (BT-474): 41.9 nM
IC50 (NCI-N87 [15]): 29.2 nM
IC50 [1]: 12.3 nM

CCOC(=O)N1CCN(Cc2ccc(-c3ccc4ncnc(Nc5ccc(OCc6cccc(F)c6)c(Cl)c5)c4c3)o2)CC1
IC50 [1]: 14.4 nM
IC50 [2]: 28 nM

CS(=O)(=O)N1CCN(Cc2ccc(-c3ccc4ncnc(Nc5ccc(OCc6cccc(F)c6)c(Cl)c5)c4c3)o2)CC1
IC50 [1]: 19.8 nM
IC50 [2]: 59.9 nM

CC(=O)N1CCN(Cc2ccc(-c3ccc4ncnc(Nc5ccc(OCc6cccc(F)c6)c(Cl)c5)c4c3)o2)CC1
IC50 [1]: 6.8 nM
IC50 [2]: 11.4 nM

CN1CCN(C(=O)c2ccc(-c3ccc4ncnc(Nc5ccc(OCc6cccc(F)c6)c(Cl)c5)c4c3)o2)CC1
IC50 [1]: 53.3 nM
IC50 [2]: 232 nM

CS(=O)(=O)CCNCc1ccc(-c2ccc3ncnc(Nc4ccc(OCc5cccc(F)c5)c(Cl)c4)c3c2)o1.Cc1ccc(S(=O)(=O)O)cc1.Cc1ccc(S(=O)(=O)O)cc1.O [LAPATINIB DITOSYLATE]
half-life [16]: 1.91 h
MRT [17]: 5.52 h
AUC(0-inf) [18]: 26900 ng·h/mL
AUC(0-t) [19]: 26900 ng·h/mL
Cmax [20]: 3900 ng/mL
Tmax [21]: 2.5 h
inhibition in vivo at 200 mg/kg (NCI-N87 [22]): 89.7%
IC50 (BT-474): 37.4 nM
IC50 (NCI-N87 [15]): 46.2 nM
solubility [23]: 7 µg/mL
inhibition in vivo at 200 mg/kg (SK-OV-3): 78.8%
